Experimental data published in ChEMBL document CHEMBL5712908, “A genome-wide RNAi screen reveals essential therapeutic targets of breast cancer stem cells” (2019).
Calls of active or inactive are those of the source. The rule behind the calls is not given here.

How the values were obtained:
MDA-MB-436 = assay: Antitumor activity against human MDA-MB-436 cells assessed as K-score by measuring ALDHbr cells by LSR2 cytometer; format: functional
How it was run: (§1)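 Cell lines exposed for 72 h in adherent culture to a range of concentrations centred on the MTS-derived IC50. ALDHbr proportion measured by ALDEFLUOR flow cytometry (LSR2). K-score is the linear regression coefficient, on log10-transformed doses, between the untreated condition and the dose predicted to give a 50% decrease or increase in ALDHbr proportion versus control.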

Breast cancer cell line [1] = assay: Synergistic antitumor activity against human CRCM494 negative breast cancer cells orthotopically xenografted in NSG mouse model of PDX assessed as reduction in tumor volume at 50 mg/kg, ip 5 out of 7 for 2 weeks cotreated with salinomycin; format: functional, organism-based
How it was run: (§2)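 Orthotopic PDX in NSG mice, 100,000 cells per fat pad, two pads per mouse; treatment from ~80 mm³ tumours with salinomycin i.p. 3 mg/kg daily 14 days, JQ1 i.p. 50 mg/kg 5 of 7 days for 2 weeks, or combination, against placebo DMSO/HPCD 10% (1:9). Tumour growth monitored; n = 10 tumours per group.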

Breast cancer cell line [2] = assay: Antitumor activity against human CRCM494 negative breast cancer cells orthotopically xenografted in NSG mouse model of PDX assessed as reduction in tumor volume at 50 mg/kg, ip 5 out of 7 for 2 weeks; format: functional, organism-based
How it was run: (§3)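 Chemo-naïve triple-negative PDX cells injected at 100,000 per fat pad, two fat pads per NSG mouse. At ~80 mm³ tumours, mice received i.p. 3 mg/kg daily for 14 days or 50 mg/kg 5 of 7 days for 2 weeks; placebo was DMSO/HPCD 10% (1:9). Five mice (10 tumours) per group. Tumour growth monitored; after 2 weeks tumours dissociated, mouse cells excluded via anti-H2Kd, ALDHbr measured by ALDEFLUOR flow cytometry and normalised to vehicle.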

SUM-159-PT [3] = assay: Anticancer activity against human SUM159 cells assessed as decrease in secondary tumor sphere formation incubated for 72 hrs by Extreme limiting dilution analysis; format: functional, cell-based
How it was run: (§4)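 Cells drug-treated in adherent culture for 72 h, then plated as single cells in ultra-low attachment 96-well plates in serum-free mammary epithelium basal medium. Plating at 25/10/5/3/2/1 cells per well, 18–36 wells per condition. Wells with ≥1 sphere after 10 days scored positive. Secondary spheres were made by dissociating primary spheres. Frequency by ELDA; n = 4; pairwise chi-square test.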

Breast cancer cell line [4] = assay: Antitumor activity against human CRCM434 negative breast cancer cells orthotopically xenografted in NSG mouse model of PDX assessed as reduction ALDHbr cells at 50 mg/kg, ip 5 out of 7 for 2 weeks by LSR2 cytometer analysis; format: functional, organism-based; how it was run: as §3
SUM-159-PT [5] = assay: Synergistic anticancer activity against human SUM159 cells expressing BFP assessed as reduction in ALDHbr cell at 5 to 500 nM in presence of salinomycin by LSR2 cytometer analysis; format: functional, cell-based; conditions: dose 5-500 nM
Breast cancer cell line [6] = assay: Antitumor activity against human CRCM494 negative breast cancer cells orthotopically xenografted in NSG mouse model of PDX assessed as reduction ALDHbr cells at 50 mg/kg, ip 5 out of 7 for 2 weeks by LSR2 cytometer analysis; format: functional, organism-based; how it was run: as §3
[7] = Antitumor activity against human S68 cells assessed as K-score by measuring ALDHbr cells by LSR2 cytometer; format: functional; how it was run: as §1
[8] = Antitumor activity against human BrCa-MZ-01 cells assessed as K-score by measuring ALDHbr cells by LSR2 cytometer; format: functional; how it was run: as §1
Breast cancer cell line [9] = assay: Synergistic antitumor activity against human CRCM404 negative breast cancer cells orthotopically xenografted in NSG mouse model of PDX assessed as reduction in tumor volume at 50 mg/kg, ip 5 out of 7 for 2 weeks cotreated with salinomycin; format: functional, organism-based; how it was run: as §2
SUM-159-PT [10] = assay: Induction of apoptosis in human SUM159 cells expressing ALDHbr upto 100 uM incubated for 72 hrs by ALDEFLUOR/YO-PRO-3/ Hoechst 33342 staining based high content imaging microscopic analysis; format: functional, cell-based
How it was run: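 SUM159 at 3,000 cells/well on collagen plates, dosed at 6, 24 and 48 h post-seeding; 0.1% DMSO negative control, cisplatin positive control. At 72 h stained 30 min at 37°C with ALDEFLUOR, YO-PRO-3 and Hoechst 33342, then imaged ice-cold. YO-PRO-3-positive nuclei (above untreated signal) counted over total cells, per ALDHbr/ALDH- subpopulation; n = 6.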

SUM-159-PT [11] = assay: Anticancer activity against human SUM159 cells assessed as decrease in primary tumor sphere formation incubated for 72 hrs by Extreme limiting dilution analysis; format: functional, cell-based; how it was run: as §4
SUM-159-PT [12] = assay: Synergistic anticancer activity against human SUM159 cells assessed as decrease in docetaxel induced ALDHbr cells at 62 nM in presence of salinomycin by LSR2 cytometer analysis; format: functional, cell-based
How it was run: (§5)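 SUM159 or SUM149 cells treated 72 h in adherent conditions; docetaxel combined with other drugs at 2 nM; combination doses chosen from synergy distributions (Sal/JQ1 62 nM/62 nM). ALDEFLUOR staining with DEAB control, flow cytometry on LSR2. n = 8; Student's t-test; mean ± SD.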

SUM-159-PT [13] = assay: Antitumor activity against human SUM159 cells assessed as K-score by measuring ALDHbr cells by LSR2 cytometer; format: functional; how it was run: as §1
SUM149PT [14] = assay: Anticancer activity against human SUM149 cells assessed as ALDHbr cells at 10 uM by LSR2 cytometer (reference value: 4.8%); format: functional
SUM149PT [15] = assay: Synergistic anticancer activity against human SUM149 cells assessed as decrease in docetaxel induced ALDHbr cells at 62 nM in presence of salinomycin by LSR2 cytometer analysis; format: functional, cell-based; how it was run: as §5
Breast cancer cell line [16] = assay: Synergistic antitumor activity against human CRCM404 negative breast cancer cells xenografted in NSG mouse model of PDX assessed as reduction metastasis formation in lung at 50 mg/kg, ip 5 out of 7 for 2 weeks cotreated with salinomycin; format: functional, organism-based
How it was run: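 Luciferase-expressing PDX cells sorted H2Kd⁻ and viable, 100,000 in 100 μl PBS injected in NSG tail vein. From the next day, salinomycin 3 mg/kg i.p. daily and/or JQ1 50 mg/kg i.p. 5 of 7 days for 2 weeks. Lungs and liver imaged by bioluminescence after i.p. luciferin 30 mg/kg; normalised photon flux; 10 mice/group; Wilcoxon test.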

For Cc1sc2c(c1C)C(c1ccc(Cl)cc1)=N[C@@H](CC(=O)OC(C)(C)C)c1nnc(C)n1-2, the Activity (MDA-MB-436) was -0.15, the Activity (Breast cancer cell line [1]) was “Active” and the Activity (Breast cancer cell line [2]) was “Active”. The Activity (SUM-159-PT [3]) was “Active”, the Activity (Breast cancer cell line [4]) was “Active” and the Activity (SUM-159-PT [5]) was “Active”. The Activity (Breast cancer cell line [6]) was “Active”, the Activity [7] was -0.15 and the Activity [8] was -0.03. For the same molecule, the Activity (Breast cancer cell line [9]) was “Active”, the Activity (SUM-159-PT [10]) was “Active” and the Activity (SUM-159-PT [11]) was “Active”. The Activity (SUM-159-PT [12]) was “Active”, the Activity (SUM-159-PT [13]) was -0.2 and the Activity (SUM149PT [14]) was 5.1%. For the same molecule, the Activity (SUM149PT [15]) was “Active” and the Activity (Breast cancer cell line [16]) was “Active”.
